Laboratory results as given in ChEMBL document CHEMBL1126277, “6-substituted decahydroisoquinoline-3-carboxylic acids as potent and selective conformationally constrained NMDA receptor antagonists” (J Med Chem, 1992).

How the values were obtained:
Mus musculus [1] = test: Minimum effective dose measures the in vivo N-methyl-D-aspartate glutamate receptor antagonist activity of compound and its ability to protect mice from lethality induced by 200 mg/kg ip injection of NMDA.; format: functional; settings: route intraperitoneal, read-out: MED
In short: (§1)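 Mice were given the compound ip 30 min before an ip challenge of NMDA at 200 mg/kg, a dose lethal to ≥95% of animals. Survival was scored with five animals tested per dose. MED was taken as the lowest dose protecting >50% of animals, meaning at least three of five survived.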

[2] = In vitro inhibition of 40 uM NMDA induced depolarization in rat cortical slices.
Glutamate NMDA receptor [3] = test: Displacement of [3H]CGS-19,755 from glutamate recognition site of N-methyl-D-aspartate glutamate receptor complex; format: protein-complex assay, Rattus norvegicus
Mus musculus [4] = test: Minimum effective dose measures the in vivo NMDA antagonist activity of compound and its ability to protect mice from lethality induced by 200 mg/kg ip injection of NMDA.; format: functional; settings: route intraperitoneal; for MED: NMDA challenge 200 mg/kg, 200 mg/kg; for minimal effective dose: Mus musculus, ip, read-out: MED; in short: as §1
Glutamate NMDA receptor [5] = test: In vitro compound's ability to displace [3H]-CGS-19,755 binding as a measure of its affinity for the glutamate recognition site on the NMDA receptor complex.; format: protein-complex assay

Structure (SMILES)	minimal effective dose (Mus musculus [1])	IC50 [2]	IC50 (Glutamate NMDA receptor [3])	MED (Mus musculus [4])	IC50 (Glutamate NMDA receptor [5])	minimal effective dose (Mus musculus [4])
O=C(O)[C@@H]1C[C@H]2CC(CP(=O)(O)O)CC[C@H]2N1 (stereo partly drawn)	> 160 mg/kg	> 100 µM	> 10 µM	–	–	–
O=C(O)C1CC2CC(Cc3nnn[nH]3)CCC2CN1 (stereo not drawn)	> 160 mg/kg	> 100 µM	> 10 µM	–	–	–
O=C(O)C1CC2C[C@@H](Cc3nnn[nH]3)CCC2CN1 (stereo in doubt; 32a)	–	1.39 µM	–	2.5 mg/kg	–	–
O=C(O)[C@@H]1C[C@H]2CC(Cc3nnn[nH]3)CC[C@H]2N1 (stereo partly drawn)	> 160 mg/kg	> 100 µM	> 10 µM	–	–	–
CN1CCC2(CCCC(CP(=O)(O)O)C2)CC1C(=O)O (stereo not drawn)	–	–	–	–	> 10 µM	> 160 mg/kg
O=C(O)C1NCCC2CC(Cc3nnn[nH]3)CCC21 (stereo not drawn)	160 mg/kg	7.8 µM	–	–	–	–
O=C(O)C1CC2C[C@@H](Cc3nnn[nH]3)CCC2CN1 (stereo in doubt; 32b)	–	4.8 µM	–	40 mg/kg	–	–
O=C(O)C1Cc2cc(CP(=O)(O)O)ccc2CN1 (stereo not drawn)	> 160 mg/kg	34.4 µM	13.8 µM	–	–	–
O=C(O)[C@@H]1C[C@H](CP(=O)(O)O)CCN1 [SELFOTEL]	–	1.6 µM	–	–	–	–
O=C(O)[C@H]1C[C@@H](Cc2nnn[nH]2)CCN1	–	4.2 µM	–	–	–	5 mg/kg
O=C(O)C1Cc2cc(Cc3nnn[nH]3)ccc2CN1 (stereo not drawn)	> 160 mg/kg	36.6 µM	–	–	–	–
O=C(O)C1CC2CC(CP(=O)(O)O)CCC2CN1 (stereo not drawn)	> 160 mg/kg	> 100 µM	> 10 µM	–	–	–
